Measured values reported in ChEMBL document CHEMBL2311425, “Histone deacetylase (HDAC) inhibitors with a novel connecting unit linker region reveal a selectivity profile for HDAC4 and HDAC5 with improved activity against chemoresistant cancer cells” (J Med Chem, 2013).

Experiments:
Histone deacetylase [1] = experiment: Inhibition of HDAC in cisplatin sensitive human MDA-MB-231 cells after 18 hrs by fluorescence assay; format: cell-based
CAL-27 [2] = experiment: Cytotoxicity against cisplatin resistant human CAL27 cells after 72 hrs by MTT assay; format: functional, cell-based; details: CAL-27, 72 h
A2780 = experiment: Cytotoxicity against human A2780 cells after 72 hrs by MTT assay; format: functional, cell-based; details: A2780, 72 h
Histone deacetylase [3] = experiment: Inhibition of HDAC in cisplatin resistant human CAL27 cells after 18 hrs by fluorescence assay; format: cell-based; details: cal-27
MDA-MB-231 [4] = experiment: Cytotoxicity against cisplatin sensitive human MDA-MB-231 cells after 72 hrs by MTT assay; format: functional, cell-based; details: MDA-MB-231, 72 h
How it was run: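 MDA-MB-231 (parental), 10 000 cells/well, in DMEM with 15% FCS at 37 °C, 5% CO2. Compounds added 24 h after seeding for 72 h. MTT (5 mg/mL in PBS) was added, formazan dissolved in DMSO, absorbance read at 544 and 690 nm. IC50 from four-parameter logistic fit of ≥3 experiments in triplicate.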

Histone deacetylase [5] = experiment: Inhibition of HDAC in cisplatin resistant human MDA-MB-231 cells after 18 hrs by fluorescence assay; format: cell-based
[6] = molecular target: T1, Protein deacetylase HDAC6 (Homo sapiens, UniProt Q9UBN7); experiment: Inhibition of human HDAC6 by fluorescence assay
T1 sequence (Q9UBN7 whole entry): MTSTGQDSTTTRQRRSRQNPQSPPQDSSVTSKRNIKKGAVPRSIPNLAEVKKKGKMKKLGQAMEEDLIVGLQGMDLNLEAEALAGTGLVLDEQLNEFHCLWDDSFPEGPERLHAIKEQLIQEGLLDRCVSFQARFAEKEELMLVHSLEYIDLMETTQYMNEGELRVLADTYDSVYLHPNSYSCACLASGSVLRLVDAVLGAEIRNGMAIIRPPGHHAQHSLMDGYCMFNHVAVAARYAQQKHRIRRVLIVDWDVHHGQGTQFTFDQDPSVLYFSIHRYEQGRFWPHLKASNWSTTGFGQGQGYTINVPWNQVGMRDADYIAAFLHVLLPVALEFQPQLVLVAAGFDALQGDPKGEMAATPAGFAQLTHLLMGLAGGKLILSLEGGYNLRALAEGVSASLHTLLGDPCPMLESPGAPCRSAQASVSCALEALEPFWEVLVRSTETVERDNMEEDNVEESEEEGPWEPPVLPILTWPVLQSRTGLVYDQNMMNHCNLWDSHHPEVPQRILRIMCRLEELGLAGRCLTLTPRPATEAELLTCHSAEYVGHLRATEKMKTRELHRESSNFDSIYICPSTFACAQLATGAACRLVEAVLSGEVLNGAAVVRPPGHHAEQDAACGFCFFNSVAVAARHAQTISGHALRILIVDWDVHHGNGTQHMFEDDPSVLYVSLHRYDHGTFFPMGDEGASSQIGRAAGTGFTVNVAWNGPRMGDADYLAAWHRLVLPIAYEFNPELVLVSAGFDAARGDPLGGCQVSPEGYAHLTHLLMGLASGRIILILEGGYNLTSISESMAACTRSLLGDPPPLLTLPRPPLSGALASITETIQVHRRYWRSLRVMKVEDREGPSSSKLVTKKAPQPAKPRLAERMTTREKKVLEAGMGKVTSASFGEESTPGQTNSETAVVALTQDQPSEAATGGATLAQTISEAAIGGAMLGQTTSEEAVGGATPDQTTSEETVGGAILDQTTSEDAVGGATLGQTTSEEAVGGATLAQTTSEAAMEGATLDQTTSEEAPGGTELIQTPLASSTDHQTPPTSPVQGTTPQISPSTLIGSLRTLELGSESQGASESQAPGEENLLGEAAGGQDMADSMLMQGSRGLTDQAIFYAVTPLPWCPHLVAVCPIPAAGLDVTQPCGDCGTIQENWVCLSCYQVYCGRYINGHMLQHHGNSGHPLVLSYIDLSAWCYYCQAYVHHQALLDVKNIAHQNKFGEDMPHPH

Histone deacetylase [7] = experiment: Inhibition of HDAC in human A2780 cells after 18 hrs by fluorescence assay; format: cell-based
Histone deacetylase [8] = experiment: Inhibition of HDAC in cisplatin resistant human A2780 cells after 18 hrs by fluorescence assay; format: cell-based
Histone deacetylase 11 = molecular target: T2, Histone deacetylase 11 (Homo sapiens, UniProt Q96DB2); experiment: Inhibition of human HDAC11 by fluorescence assay
T2 sequence (Q96DB2 whole entry): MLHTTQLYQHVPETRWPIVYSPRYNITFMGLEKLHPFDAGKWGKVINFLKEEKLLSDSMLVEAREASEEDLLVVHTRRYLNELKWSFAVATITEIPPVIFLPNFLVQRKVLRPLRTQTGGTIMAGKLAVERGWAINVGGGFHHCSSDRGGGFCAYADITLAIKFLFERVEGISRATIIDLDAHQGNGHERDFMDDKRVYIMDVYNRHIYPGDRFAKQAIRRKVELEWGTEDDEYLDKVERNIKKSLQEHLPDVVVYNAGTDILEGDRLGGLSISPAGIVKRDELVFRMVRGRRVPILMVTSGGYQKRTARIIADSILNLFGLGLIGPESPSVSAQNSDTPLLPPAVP

Histone deacetylase 5 = Histone deacetylase 5 (Homo sapiens, UniProt Q9UQL6); experiment: Inhibition of human HDAC5 by fluorescence assay
Chain of Histone deacetylase 5 (Q9UQL6 whole entry): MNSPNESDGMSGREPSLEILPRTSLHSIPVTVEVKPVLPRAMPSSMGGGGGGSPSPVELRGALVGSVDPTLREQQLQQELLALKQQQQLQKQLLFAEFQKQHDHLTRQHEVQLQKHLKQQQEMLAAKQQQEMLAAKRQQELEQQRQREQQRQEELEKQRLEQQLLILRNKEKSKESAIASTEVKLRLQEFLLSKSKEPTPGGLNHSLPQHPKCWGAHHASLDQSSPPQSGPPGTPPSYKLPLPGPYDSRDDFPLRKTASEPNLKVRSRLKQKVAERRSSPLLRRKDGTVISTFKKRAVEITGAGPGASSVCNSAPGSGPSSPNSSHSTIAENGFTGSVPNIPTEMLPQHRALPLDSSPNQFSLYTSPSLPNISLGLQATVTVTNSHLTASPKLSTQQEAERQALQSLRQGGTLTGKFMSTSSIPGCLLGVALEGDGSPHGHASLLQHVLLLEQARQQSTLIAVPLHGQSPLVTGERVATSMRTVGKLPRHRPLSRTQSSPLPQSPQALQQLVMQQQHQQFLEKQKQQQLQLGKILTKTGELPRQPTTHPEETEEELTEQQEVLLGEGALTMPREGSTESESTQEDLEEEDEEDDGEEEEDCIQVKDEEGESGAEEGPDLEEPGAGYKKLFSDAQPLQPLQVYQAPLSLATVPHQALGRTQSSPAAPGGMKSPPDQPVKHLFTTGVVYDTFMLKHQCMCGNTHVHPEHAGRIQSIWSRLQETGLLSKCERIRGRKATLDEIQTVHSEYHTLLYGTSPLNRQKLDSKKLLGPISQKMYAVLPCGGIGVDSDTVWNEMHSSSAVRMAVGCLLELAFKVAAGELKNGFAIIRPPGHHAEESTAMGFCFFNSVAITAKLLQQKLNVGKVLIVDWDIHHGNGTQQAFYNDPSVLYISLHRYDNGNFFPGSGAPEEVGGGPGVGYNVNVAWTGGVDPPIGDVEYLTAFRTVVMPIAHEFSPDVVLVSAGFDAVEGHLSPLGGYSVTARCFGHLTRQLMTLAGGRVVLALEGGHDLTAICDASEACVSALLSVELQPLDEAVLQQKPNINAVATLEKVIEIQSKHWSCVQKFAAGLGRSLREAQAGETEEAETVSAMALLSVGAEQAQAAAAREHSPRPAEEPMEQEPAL

CAL-27 [9] = experiment: Cytotoxicity against cisplatin sensitive human CAL27 cells after 72 hrs by MTT assay; format: functional, cell-based; details: CAL-27, 72 h
Histone deacetylase 2 = Histone deacetylase 2 (Homo sapiens, UniProt Q92769); experiment: Inhibition of human HDAC2 by fluorescence assay
Chain of Histone deacetylase 2 (Q92769 whole entry): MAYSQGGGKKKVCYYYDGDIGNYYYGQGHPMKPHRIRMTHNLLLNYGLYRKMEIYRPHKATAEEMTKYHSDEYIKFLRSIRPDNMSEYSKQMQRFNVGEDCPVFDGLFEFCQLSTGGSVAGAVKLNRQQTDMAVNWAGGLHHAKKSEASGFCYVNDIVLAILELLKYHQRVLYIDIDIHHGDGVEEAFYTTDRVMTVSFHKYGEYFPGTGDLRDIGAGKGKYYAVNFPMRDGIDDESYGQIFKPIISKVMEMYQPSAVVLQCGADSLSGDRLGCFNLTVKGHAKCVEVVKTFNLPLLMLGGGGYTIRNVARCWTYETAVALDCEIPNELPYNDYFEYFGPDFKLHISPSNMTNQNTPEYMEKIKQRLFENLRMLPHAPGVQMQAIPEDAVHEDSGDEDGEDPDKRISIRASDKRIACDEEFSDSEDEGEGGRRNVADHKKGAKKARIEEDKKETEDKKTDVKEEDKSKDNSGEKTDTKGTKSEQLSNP

KYSE-510 [10] = experiment: Cytotoxicity against cisplatin sensitive human KYSE-510 cells after 72 hrs by MTT assay; format: functional, cell-based; details: KYSE-510, 72 h
Histone deacetylase [11] = experiment: Inhibition of HDAC in cisplatin sensitive human KYSE-510 cells after 18 hrs by fluorescence assay; format: cell-based
MDA-MB-231 [12] = experiment: Cytotoxicity against cisplatin resistant human MDA-MB-231 cells after 72 hrs by MTT assay; format: functional, cell-based; details: MDA-MB-231, 72 h
KYSE-510 [13] = experiment: Cytotoxicity against cisplatin resistant human KYSE-510 cells after 72 hrs by MTT assay; format: functional, cell-based; details: KYSE-510, 72 h
Histone deacetylase [14] = experiment: Inhibition of HDAC in cisplatin resistant human KYSE-510 cells after 18 hrs by fluorescence assay; format: cell-based
Histone deacetylase 4 = Histone deacetylase 4 (Homo sapiens, UniProt P56524); experiment: Inhibition of human HDAC4 by fluorescence assay
Chain of Histone deacetylase 4 (P56524 whole entry): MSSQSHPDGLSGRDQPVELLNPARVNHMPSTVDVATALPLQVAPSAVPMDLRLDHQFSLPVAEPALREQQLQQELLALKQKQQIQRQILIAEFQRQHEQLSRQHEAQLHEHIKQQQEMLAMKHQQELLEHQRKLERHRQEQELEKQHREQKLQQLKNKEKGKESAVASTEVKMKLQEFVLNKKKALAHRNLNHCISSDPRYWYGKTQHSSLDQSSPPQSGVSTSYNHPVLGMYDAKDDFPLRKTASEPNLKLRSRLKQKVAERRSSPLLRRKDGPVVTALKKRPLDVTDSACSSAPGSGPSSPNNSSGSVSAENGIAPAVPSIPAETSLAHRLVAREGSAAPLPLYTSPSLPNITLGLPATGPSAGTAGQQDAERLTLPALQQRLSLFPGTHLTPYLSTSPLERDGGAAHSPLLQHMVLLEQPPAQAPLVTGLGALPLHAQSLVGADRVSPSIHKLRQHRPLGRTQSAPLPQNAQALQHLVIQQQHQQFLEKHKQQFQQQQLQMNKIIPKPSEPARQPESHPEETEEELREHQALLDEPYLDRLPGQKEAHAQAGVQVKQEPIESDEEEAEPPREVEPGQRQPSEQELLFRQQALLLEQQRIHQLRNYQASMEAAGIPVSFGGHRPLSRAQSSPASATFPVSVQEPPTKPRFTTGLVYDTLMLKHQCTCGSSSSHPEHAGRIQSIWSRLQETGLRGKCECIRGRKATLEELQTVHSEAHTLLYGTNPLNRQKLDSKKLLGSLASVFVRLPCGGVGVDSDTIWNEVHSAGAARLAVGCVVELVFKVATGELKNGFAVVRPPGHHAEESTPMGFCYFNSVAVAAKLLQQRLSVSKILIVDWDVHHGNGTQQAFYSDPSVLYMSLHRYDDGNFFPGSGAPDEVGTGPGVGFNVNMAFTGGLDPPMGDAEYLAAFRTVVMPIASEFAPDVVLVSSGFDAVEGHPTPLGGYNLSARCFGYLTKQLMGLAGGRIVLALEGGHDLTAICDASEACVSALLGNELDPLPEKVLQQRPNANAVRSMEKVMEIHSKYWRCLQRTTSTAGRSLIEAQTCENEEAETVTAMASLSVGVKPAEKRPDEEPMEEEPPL

Histone deacetylase 8 = molecular target: T3, Histone deacetylase 8 (Homo sapiens, UniProt Q9BY41); experiment: Inhibition of human HDAC8 by fluorescence assay
T3 sequence (Q9BY41 whole entry): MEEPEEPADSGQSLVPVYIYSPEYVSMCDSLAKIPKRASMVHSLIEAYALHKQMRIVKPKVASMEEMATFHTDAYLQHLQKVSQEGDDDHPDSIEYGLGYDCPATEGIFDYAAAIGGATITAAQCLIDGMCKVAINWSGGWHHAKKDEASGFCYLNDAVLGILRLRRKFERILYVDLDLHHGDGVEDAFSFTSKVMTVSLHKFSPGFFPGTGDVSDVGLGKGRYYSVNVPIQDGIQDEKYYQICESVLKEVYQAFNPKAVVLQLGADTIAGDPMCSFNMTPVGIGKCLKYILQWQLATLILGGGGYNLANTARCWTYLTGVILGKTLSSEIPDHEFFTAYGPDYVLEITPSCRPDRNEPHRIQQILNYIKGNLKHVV

Histone deacetylase 1 = Histone deacetylase 1 (Homo sapiens, UniProt Q13547); experiment: Inhibition of human HDAC1 by fluorescence assay
Chain of Histone deacetylase 1 (Q13547 whole entry): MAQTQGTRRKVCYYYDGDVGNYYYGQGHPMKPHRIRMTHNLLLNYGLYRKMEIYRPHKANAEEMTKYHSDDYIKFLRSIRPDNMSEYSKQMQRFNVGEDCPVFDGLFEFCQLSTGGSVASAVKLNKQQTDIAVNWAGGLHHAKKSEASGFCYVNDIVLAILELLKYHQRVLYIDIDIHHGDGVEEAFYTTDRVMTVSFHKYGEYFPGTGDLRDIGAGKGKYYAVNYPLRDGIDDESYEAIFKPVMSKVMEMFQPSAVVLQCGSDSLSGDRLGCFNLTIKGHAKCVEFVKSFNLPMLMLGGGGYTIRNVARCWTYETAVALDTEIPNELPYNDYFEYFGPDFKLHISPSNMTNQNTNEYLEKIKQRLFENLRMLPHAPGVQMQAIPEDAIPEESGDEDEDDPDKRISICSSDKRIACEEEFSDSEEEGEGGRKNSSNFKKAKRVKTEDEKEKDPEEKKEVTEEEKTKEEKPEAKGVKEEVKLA

Histone deacetylase [15] = experiment: Inhibition of HDAC in cisplatin sensitive human CAL27 cells after 18 hrs by fluorescence assay; format: cell-based; details: cal-27
[16] = test system: A2780 CisR (Homo sapiens); experiment: cells; details: 72 h

In the case of `Cc1ccc(C(=O)NOCCCCCC(=O)NO)cc1C`, the IC50 (Histone deacetylase [1]) is reported as 1570 nM, the IC50 (CAL-27 [2]) is reported as 4310 nM and the IC50 (A2780) is reported as 1540 nM. The IC50 (Histone deacetylase [3]) was 910 nM, the IC50 (MDA-MB-231 [4]) was 2770 nM and the IC50 (Histone deacetylase [5]) was 1660 nM. The IC50 [6] was 18.1 nM, the IC50 (Histone deacetylase [7]) was 1610 nM and the IC50 (Histone deacetylase [8]) was 880 nM. For the same compound, the IC50 (Histone deacetylase 11) was 997 nM, the IC50 (Histone deacetylase 5) was 33.4 nM and the IC50 (CAL-27 [9]) was 2900 nM. It also gave an IC50 (Histone deacetylase 2) of 944 nM, an IC50 (KYSE-510 [10]) of 10000 nM and an IC50 (Histone deacetylase [11]) of 2820 nM. For the same compound, the IC50 (MDA-MB-231 [12]) was 3770 nM, the IC50 (KYSE-510 [13]) was 9460 nM and the IC50 (Histone deacetylase [14]) was 1100 nM. The IC50 (Histone deacetylase 4) was 82.6 nM, the IC50 (Histone deacetylase 8) was 833 nM and the IC50 (Histone deacetylase 1) was 320 nM. For the same compound, the IC50 (Histone deacetylase [15]) was 1100 nM and the IC50 [16] was 1780 nM.
